Laboratory results reported in ChEMBL document CHEMBL3797182, “In vitro evaluation of imidazo[4,5-c]quinolin-2-ones as gametocytocidal antimalarial agents” (Bioorg Med Chem Lett, 2016).

Tests used:
[1] = system: Plasmodium falciparum; assay: Antimalarial activity against chloroquine-sensitive asexual blood stage of Plasmodium falciparum 3D7 infected in RBC after 72 hrs by SYBR Green assay; type: functional, organism-based; details: 3D7, 72 h
In short: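 Asexual blood-stage P. falciparum 3D7 (chloroquine-sensitive) parasites. 1536-well format, 11-point dose-response, duplicate tests. Torin 2 served as positive control and DMSO as negative control.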

[2] = system: Plasmodium falciparum; assay: Gametocytocidal activity against chloroquine-sensitive late gametocytic stage (III to V) of Plasmodium falciparum 3D7 after 72 hrs by Alamar Blue assay; type: functional, organism-based; details: 3D7, 72 h
In short: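 Late-stage (III–V) P. falciparum 3D7 gametocytes. AlamarBlue redox indicator reads cytosolic metabolic activity as a measure of gametocyte viability. 1536-well format, 11-point dose-response, duplicates. Torin 2 positive control, DMSO negative control.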

[3] = system: HepG2; assay: Cytotoxicity against human HepG2 cells assessed as cell viability after 24 hrs; type: cell-based; details: HepG2, 24 h
In short: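 HepG2 cell viability as general cytotoxicity. 1536-well, 11-point dose-response in duplicate, top concentration 46 μM. Torin 2 positive control, DMSO negative control.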

[4] = system: Plasmodium falciparum; assay: Selectivity ratio of IC50 for chloroquine-sensitive late gametocytic stage (III to V) of Plasmodium falciparum 3D7 to IC50 for chloroquine-sensitive asexual blood stage of Plasmodium falciparum 3D7; type: functional

Row | SMILES | IC50 [1] [nM] | IC50 [2] [nM] | IC50 [3] [nM] | Ratio IC50 [4]
1 | Nc1ccc(-c2ccc3ncc4[nH]c(=O)n(-c5cccc(C(F)(F)F)c5)c4c3c2)cc1 | 283 | 3270 | 7230 | 11.6
2 | O=c1[nH]c2cnc3ccc(-c4ccc5[nH]cnc5c4)cc3c2n1-c1cccc(C(F)(F)F)c1 | 214 | 347 | 3240 | 
3 | O=c1[nH]c2cnc3ccccc3c2n1-c1cccc(C(F)(F)F)c1 | 5030 | 7460 | > 45000 | 
4 | Cn1c(=O)n(-c2cccc(C(F)(F)F)c2)c2c3cc(-c4cccnc4)ccc3ncc21 | 95 | 236 | 10300 | 
5 | Cn1c(=O)n(-c2cccc(C(F)(F)F)c2)c2c3cc(-c4ccc(C(N)=O)cc4)ccc3ncc21 | 38 | 497 | 4690 | 10
6 | Cn1c(=O)n(-c2cccc(C(F)(F)F)c2)c2c3cc(-c4ccc(O)cc4)ccc3ncc21 | 114 | 229 | 2330 | 1
7 | Cc1ccc(-c2ccc3ncc4[nH]c(=O)n(-c5cccc(C(F)(F)F)c5)c4c3c2)cn1 | 180 | 320 | > 45000 | 
8 | CCn1c(=O)n(-c2cccc(C(F)(F)F)c2)c2c3cc(-c4ccc(Cl)cc4)ccc3ncc21 | 3930 | 10400 | > 45000 | 1
9 | Cn1c(=O)n(-c2cccc(C(F)(F)F)c2)c2c3cc(-c4ccc(Cl)cc4)ccc3ncc21 | 1750 | 1860 | > 45000 | 1
10 | COc1cccc(-n2c(=O)n(C)c3cnc4ccc(-c5ccc(N)nc5)cc4c32)c1 | 88 | 126 | 2530 | 
11 | Cn1c(=O)n(-c2cccc(C(F)(F)F)c2)c2c3cc(-c4ccc(C#N)cc4)ccc3ncc21 | 7330 | 11000 | > 45000 | 1
12 | Nc1ncc(-c2ccc3ncc4[nH]c(=O)n(-c5cccc(C(F)(F)F)c5)c4c3c2)cn1 | 213 | 450 | 2540 | 
13 | CC(=O)Nc1ccc(-c2ccc3ncc4[nH]c(=O)n(-c5cccc(C(F)(F)F)c5)c4c3c2)cn1 | 81 | 186 | > 45000 | 
14 | Cn1c(=O)n(-c2cccc(C(F)(F)F)c2)c2c3cc(-c4ccccc4)ccc3ncc21 | 442 | 4710 | > 45000 | 10.7
15 | Cn1c(=O)n(-c2cccc(C(F)(F)F)c2)c2c3cc(-c4ccc(O)nc4)ccc3ncc21 | 158 | 294 | 23500 | 
16 | CC(=O)Nc1ccc(-c2ccc3ncc4c(c3c2)n(-c2cccc(C(F)(F)F)c2)c(=O)n4C)cn1 | 25 | 42 | 3980 | 
17 | Cn1c(=O)n(-c2cccc(C(F)(F)F)c2)c2c3ccccc3ncc21 | 17000 | 3640 | > 45000 | 
18 | Cn1c(=O)n(-c2cccc(C(F)(F)F)c2)c2c3cc(-c4ccc(S(N)(=O)=O)cc4)ccc3ncc21 | 452 | 816 | > 45000 | 1
19 | Cn1c(=O)n(-c2ccccc2)c2c3cc(-c4ccc(N)nc4)ccc3ncc21 | 69 | 219 | 6540 | 
20 | Cn1c(=O)n(-c2cccc(C(F)(F)F)c2)c2c3cc(-c4cccc(C#N)c4)ccc3ncc21 | 184 | 2160 | > 45000 | 11.7
21 | O=c1[nH]c2cnc3ccc(-c4ccccc4)cc3c2n1-c1cccc(C(F)(F)F)c1 | 4040 | 18400 | > 45000 | 4.6
22 | Cn1c(=O)n(-c2cccc(C(F)(F)F)c2)c2c3cc(-c4ccc5[nH]cnc5c4)ccc3ncc21 | 65 | 157 | 2630 | 
23 | N#Cc1ccc(-c2ccc3ncc4[nH]c(=O)n(-c5cccc(C(F)(F)F)c5)c4c3c2)cc1 | 2580 | 6330 | > 45000 | 1
24 | Cc1ccc(-c2ccc3ncc4c(c3c2)n(-c2cccc(C(F)(F)F)c2)c(=O)n4C)cn1 | 21 | 81 | 14500 | 
25 | Cn1c(=O)n(-c2cccc(C(F)(F)F)c2)c2c3cc(-c4cccc(N)c4)ccc3ncc21 | 77 | 145 | 13900 | 1
26 | Cc1ccc(-c2ccc3ncc4[nH]c(=O)n(-c5cccc(C(F)(F)F)c5)c4c3c2)cc1 | 5190 | 7050 | > 45000 | 1
27 | Cn1c(=O)n(-c2cccc(C(F)(F)F)c2)c2c3cc(-c4cnc(N)nc4)ccc3ncc21 | 17 | 52 | 1330 | 
28 | NC(=O)c1ccc(-c2ccc3ncc4[nH]c(=O)n(-c5cccc(C(F)(F)F)c5)c4c3c2)cc1 | 109 | 294 | > 45000 | 1

Row | SMILES | IC50 [1] [nM] | IC50 [2] [nM] | IC50 [3] [nM] | Ratio IC50 [4]
29 | CS(=O)(=O)c1ccc(-c2ccc3ncc4[nH]c(=O)n(-c5cccc(C(F)(F)F)c5)c4c3c2)cc1 | 1160 | 1110 | > 45000 | 1
30 | Cn1c(=O)n(-c2cccc(C(F)(F)F)c2)c2c3cc(-c4ccc(F)cc4)ccc3ncc21 | 3180 | 5590 | > 45000 | 1
31 | COc1ccc(-n2c(=O)n(C)c3cnc4ccc(-c5ccc(N)nc5)cc4c32)cc1 | 47 | 148 | 2340 | 
32 | Cn1c(=O)n(-c2cccc(C(F)(F)F)c2)c2c3cc(-c4cnc5ccccc5c4)ccc3ncc21 | 5780 | 5270 | 31600 | 
33 | Nc1ccc(-c2ccc3ncc4[nH]c(=O)n(-c5ccc(C(F)(F)F)cc5)c4c3c2)cn1 | 530 | 576 | > 45000 | 
34 | Cn1c(=O)n(-c2cccc(C(F)(F)F)c2)c2c3cc(-c4ccncc4)ccc3ncc21 | 93 | 359 | 1730 | 
35 | N#Cc1cccc(-c2ccc3ncc4[nH]c(=O)n(-c5cccc(C(F)(F)F)c5)c4c3c2)c1 | 874 | 2790 | > 45000 | 1
36 | Cn1c(=O)n(-c2ccc(C#N)cc2)c2c3cc(-c4ccc(N)nc4)ccc3ncc21 | 98 | 118 | > 45000 | 
37 | O=c1[nH]c2cnc3ccc(-c4ccc(O)cc4)cc3c2n1-c1cccc(C(F)(F)F)c1 | 781 | 1470 | 4060 | 1
38 | Cn1c(=O)n(-c2cccc(C(F)(F)F)c2)c2c3cc(-c4ccc(N)nc4)ccc3ncc21 | 7 | 28 | 2600 | 4
39 | Cn1c(=O)n(C2CC2)c2c3cc(-c4ccc(N)nc4)ccc3ncc21 | 1160 | 865 | 11400 | 
40 | O=c1[nH]c2cnc3ccc(-c4ccc(F)cc4)cc3c2n1-c1cccc(C(F)(F)F)c1 | 1570 | 1830 | > 45000 | 1
41 | Cn1c(=O)n(-c2cccc(C(F)(F)F)c2)c2c3cc(-c4ccc(S(C)(=O)=O)cc4)ccc3ncc21 | 578 | 855 | > 45000 | 1
42 | Cn1c(=O)n(-c2ccc(C(F)(F)F)cc2)c2c3cc(-c4ccc(N)nc4)ccc3ncc21 | 104 | 237 | > 45000 | 
43 | Cn1c(=O)n(-c2cccc(C(F)(F)F)c2)c2c3cc(-c4ccc(N)cc4)ccc3ncc21 | 86 | 87 | 5530 | 1
44 | O=c1[nH]c2cnc3ccc(-c4ccc(O)nc4)cc3c2n1-c1cccc(C(F)(F)F)c1 | 412 | 4630 | > 45000 | 
45 | O=c1[nH]c2cnc3ccc(-c4cccnc4)cc3c2n1-c1cccc(C(F)(F)F)c1 | 2820 | 11400 | 2250 | 
46 | N#Cc1ccc(-n2c(=O)[nH]c3cnc4ccc(-c5ccc(N)nc5)cc4c32)cc1 | 386 | 482 | > 45000 | 
47 | Nc1ccc(-c2ccc3ncc4[nH]c(=O)n(-c5cccc(C(F)(F)F)c5)c4c3c2)cn1 | 91 | 97 | 3110 | 
48 | Nc1cccc(-c2ccc3ncc4[nH]c(=O)n(-c5cccc(C(F)(F)F)c5)c4c3c2)c1 | 275 | 637 | 6170 | 1
49 | Cn1c(=O)n(C2CCCCC2)c2c3cc(-c4ccc(N)nc4)ccc3ncc21 | 832 | 1880 | 3840 | 
50 | Cc1ccc(-c2ccc3ncc4c(c3c2)n(-c2cccc(C(F)(F)F)c2)c(=O)n4C)cc1 | 733 | 524 | > 45000 | 1
51 | O=c1[nH]c2cnc3ccc(-c4ccncc4)cc3c2n1-c1cccc(C(F)(F)F)c1 | 313 | 1140 | 1500 | 
52 | Nc1ccc(-c2ccc3ncc4[nH]c(=O)n(C5CCCCC5)c4c3c2)cn1 | 1350 | 2870 | 6500 | 
53 | NS(=O)(=O)c1ccc(-c2ccc3ncc4[nH]c(=O)n(-c5cccc(C(F)(F)F)c5)c4c3c2)cc1 | 948 | 2330 | > 45000 | 1
54 | CCn1c(=O)n(-c2cccc(C(F)(F)F)c2)c2c3cc(-c4ccc(N)nc4)ccc3ncc21 | 183 | 205 | 3680 | 
55 | O=c1[nH]c2cnc3ccc(-c4cnc5ccccc5c4)cc3c2n1-c1cccc(C(F)(F)F)c1 | 15400 | 2350 | > 45000 | 
